Source: ChEMBL document CHEMBL1158959, “Antitumor agents, 119. Kansuiphorins A and B, two novel antileukemic diterpene esters from Euphorbia kansui” (J Nat Prod, 1991)
≈ marks a conversion by molar mass, not a printed value. Calls of active or inactive are those of the source. The calls are words filed in the database; no cut-off is given here.

Legend:
P388 [1] = assay: In vivo antileukemic activity in mouse P388 cells at 0.5 mg/kg relative to control; type: functional
Summary of the method: (§1)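 In vivo P-388 lymphocytic leukemia model run by standard National Cancer Institute procedures; activity is reported as T/C (%), treated relative to control.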

HOP-62 = assay: Cytotoxicity against human HOP62 cells; type: functional, cell-based
NCI-H522 = assay: Cytotoxicity against human NCI-H522 cells; type: functional, cell-based
NCI-H69 = assay: Cytotoxicity against human H69 cells; type: functional, cell-based
UO-31 = assay: Cytotoxicity against human UO31 cells; type: functional, cell-based
NCI/ADR-RES = assay: Cytotoxicity against human MCF7/ADR cells; type: functional, cell-based
P388 [2] = assay: In vivo antileukemic activity in mouse P388 cells at 0.1 mg/kg relative to control; type: functional; summary of the method: as §1
SNB-19 = assay: Cytotoxicity against human SNB19 cells; type: functional, cell-based
OVCAR-8 = assay: Cytotoxicity against human OVCAR8 cells; type: functional, cell-based
SK-MEL-5 = assay: Cytotoxicity against human SK-MEL-5 cells; type: functional, cell-based
U-251 = assay: Cytotoxicity against human U251 cells; type: functional, cell-based
A704 = assay: Cytotoxicity against human A704 cells; type: functional, cell-based
H125 = assay: Cytotoxicity against human H125 cells; type: functional, cell-based
MOLT-4 = assay: Cytotoxicity against human MOLT4 cells; type: functional, cell-based
RPMI-7951 = assay: Cytotoxicity against human RPMI7951 cells; type: functional, cell-based
SN12K1 = assay: Cytotoxicity against human SN12K1 cells; type: functional, cell-based
SNB-75 = assay: Cytotoxicity against human SNB75 cells; type: functional, cell-based
A498 = assay: Cytotoxicity against human A498 cells; type: functional, cell-based
MCF7 = assay: Cytotoxicity against human MCF7 cells; type: functional, cell-based
SK-MEL-2 = assay: Cytotoxicity against human SK-MEL-2 cells; type: functional, cell-based
HCC 2998 = assay: Cytotoxicity against human HCC2998 cells; type: functional, cell-based
OVCAR-5 = assay: Cytotoxicity against human OVCAR5 cells; type: functional, cell-based
NCI-H82 = assay: Cytotoxicity against human H82 cells; type: functional, cell-based
K562 = assay: Cytotoxicity against human K562 cells; type: functional, cell-based
DLD-1 = assay: Cytotoxicity against human DLD1 cells; type: functional, cell-based
[3] = Cytotoxicity against human NCI-H322 cells; type: functional, cell-based
HL-60(TB) = assay: Cytotoxicity against human HL-60(TB) cells; type: functional, cell-based
EKVX = assay: Cytotoxicity against human EKVX cells; type: functional, cell-based
NCI-H146 = assay: Cytotoxicity against human NCI-H146 cells; type: functional, cell-based
Malme-3M = assay: Cytotoxicity against human MALME-3M cells; type: functional, cell-based
SW-620 = assay: Cytotoxicity against human SW620 cells; type: functional, cell-based
NCI-H524 = assay: Cytotoxicity against human NCI-H524 cells; type: functional, cell-based
SNB44 = assay: Cytotoxicity against human SNB44 cells; type: functional, cell-based
P388 [4] = assay: Cytotoxicity against adriamycin-resistant mouse P388 cells; type: functional, cell-based
NCI-H23 = assay: Cytotoxicity against human H23 cells; type: functional, cell-based

With `CCCCCCCCCCCCCCCC(=O)OC[C@@]12O[C@@H]1[C@@H]1C(=O)[C@]3(C=C(C)[C@H](OC(=O)C(C)C(C)C)[C@@]3(O)[C@@H]2O)[C@H](C)C[C@]2(OC(=O)CCCCCCCCCCC)[C@H]1C2(C)C` (stereo not given in full) [KANSUIPHORIN B] as the molecule, how does the T/C (P388 [1]) read?
The T/C was “>=177%”.

For `CCCCCCCCCCCCCCCC(=O)OCC1=C[C@@H]2C(=O)[C@]3(C=C(C)[C@H](OC(=O)C(C)C(C)C)[C@@]3(O)[C@@H]1O)[C@H](C)C[C@]1(OC(=O)CCCCCCCCCCC)[C@H]2C1(C)C` (stereo not given in full) [KANSUIPHORIN A], which IC50 (HOP-62) is on record?
Its IC50 is 0.06 µg/mL (≈ 0.0679 µM).

And the Activity (NCI-H522)?
Its Activity is “inactive”.

What about the Activity (NCI-H69) of the same molecule?
Its Activity is “inactive”.

And the Activity (UO-31)?
Its Activity is “inactive”.

What about the Activity (NCI/ADR-RES) of the same molecule?
The Activity was “inactive”.

What about the T/C (P388 [2]) of the same molecule?
The T/C was “>=176%”.

And the Activity (SNB-19)?
The Activity was “inactive”.

And the Activity (OVCAR-8)?
The Activity was “inactive”.

What about the IC50 (SK-MEL-5) of the same molecule?
The IC50 was 0.14 µg/mL (≈ 0.158 µM).

What about the Activity (U-251) of the same molecule?
The Activity was “inactive”.

What about the IC50 (A704) of the same molecule?
The IC50 was 0.03 µg/mL (≈ 0.034 µM).

What about the Activity (H125) of the same molecule?
The Activity was “inactive”.

And the IC50 (MOLT-4)?
Its IC50 is 0.13 µg/mL (≈ 0.147 µM).

And the IC50 (RPMI-7951)?
Its IC50 is 0.05 µg/mL (≈ 0.0566 µM).

And the IC50 (SN12K1)?
Its IC50 is 0.07 µg/mL (≈ 0.0792 µM).

What about the Activity (SNB-75) of the same molecule?
Its Activity is “inactive”.

What about the IC50 (A498) of the same molecule?
The IC50 was 0.02 µg/mL (≈ 0.0226 µM).

And the Activity (MCF7)?
The Activity was “inactive”.

And the Activity (SK-MEL-2)?
Its Activity is “inactive”.

What about the Activity (HCC 2998) of the same molecule?
The Activity was “inactive”.

What about the Activity (OVCAR-5) of the same molecule?
Its Activity is “inactive”.

What about the Activity (NCI-H82) of the same molecule?
Its Activity is “inactive”.

And the IC50 (K562)?
The IC50 was 0.03 µg/mL (≈ 0.034 µM).

What about the Activity (DLD-1) of the same molecule?
Its Activity is “inactive”.

And the IC50 [3]?
Its IC50 is 0.33 µg/mL (≈ 0.374 µM).

And the IC50 (HL-60(TB))?
The IC50 was 0.03 µg/mL (≈ 0.034 µM).

And the Activity (EKVX)?
The Activity was “inactive”.

And the Activity (NCI-H146)?
Its Activity is “inactive”.

And the IC50 (Malme-3M)?
The IC50 was 0.32 µg/mL (≈ 0.362 µM).

And the IC50 (SW-620)?
Its IC50 is 0.08 µg/mL (≈ 0.0906 µM).

And the Activity (NCI-H524)?
Its Activity is “inactive”.

And the Activity (SNB44)?
The Activity was “inactive”.

And the Activity (P388 [4])?
The Activity was “inactive”.

And the Activity (NCI-H23)?
The Activity was “inactive”.
